Only some compounds are listed: those with a hit (about 1.9% of all), similar ones and a draw of the others.
MT1-MMP act inh: blocks activation of human MT1-MMP. P50281. HT1080 RFP-PRO-GFP cells, GFP/RFP ratio fluorescence, overnight; percent of plate control window, DMSO zero. GFP/RFP ratio change, % at 20 µM. actives 0.061% (n = 360,000). AID 651647;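 active means GFP/RFP ratio change of at least 30% with cell ATP level not reduced by more than half and red fluorescence within 50% of control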
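Assay system: HT1080 RFP-PRO-GFP cells. Benchmarks: DMSO vehicle wells and RFP-L50D-GFP reporter cell wells. Times: overnight cell settling, then overnight compound exposure, 37 °C, 5% CO2. Compound: 20 µM single dose, 1% DMSO. Read-out basis: GFP/RFP fluorescence ratio.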
NR2E3 ag-1: activates human photoreceptor nuclear receptor NR2E3 | GST-NR2E3/biotin-RetCOR TR-FRET, 1536-well | AID 2300 | inhibition of corepressor binding, % at 4.78 µM | Q9Y5X4 | actives 0.12% (n = 320,000);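 active means percent inhibition above the cutoff of mean plus 3 SD of all tested compounds, set per screening campaign, cut at about 20% in these data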;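 further: 0% = DMSO wells and 100% = biotin wells as full block of FRET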
Target sequence (Q9Y5X4 whole entry, looked up): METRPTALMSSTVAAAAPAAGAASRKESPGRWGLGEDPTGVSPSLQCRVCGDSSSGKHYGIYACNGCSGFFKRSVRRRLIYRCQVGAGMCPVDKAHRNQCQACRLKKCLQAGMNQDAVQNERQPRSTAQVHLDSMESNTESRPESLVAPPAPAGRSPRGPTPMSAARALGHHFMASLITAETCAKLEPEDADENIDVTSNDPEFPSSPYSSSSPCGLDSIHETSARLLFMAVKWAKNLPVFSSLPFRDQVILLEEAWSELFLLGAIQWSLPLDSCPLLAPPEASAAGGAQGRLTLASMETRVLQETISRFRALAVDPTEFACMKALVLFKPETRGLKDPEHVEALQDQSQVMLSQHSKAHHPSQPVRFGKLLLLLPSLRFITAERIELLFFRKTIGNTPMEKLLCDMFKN
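Material: NR2E3–RetCOR corepressor complex | Quantity: 1.35 nM GST-tagged NR2E3 final | Schedule: 5 h at 4 °C | Replication: Singlicate compound wells | Reagent: RetCOR corepressor, biotinylated, 7 nM | Controls: Biotin wells as high control, 0.6% DMSO wells as low control | Signal: TR-FRET, Eu(K)-anti-GST donor, streptavidin-D2 acceptor, ex 340, em 617/671 nm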
Rev-erbA mod: Rev-erb alpha (human) modulation; P20393; Rev-erbα–FITC-DNA binding, fluorescence polarization, 90 min; activity, % at 10 µM; actives 0.79% (n = 370,000); AID 1259318;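 active means activity above about 14%, limit read from the data; passing the limit was not always enough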;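 further: 0% = DMSO wells with 35 nM protein and 100% = DMSO wells with 750 nM protein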
NR2E3 ag-2: human photoreceptor-specific nuclear receptor agonism. Q9Y5X4. CHO-S Gal4-NCOR/VP16-NR2E3 two-hybrid, luciferase. inhibition of corepressor binding, % at 3.98 µM. actives 0.35% (n = 360,000). AID 602229;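 active means inhibition above the mean of all tested compounds plus 3 SD, cut at about 70% in these data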;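 further: 0% = DMSO with NR2E3 transfected cells and 100% = cells lacking NR2E3 construct; higher means lower luciferase signal from less NR2E3 corepressor binding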
PG9 binder: small molecules binding HIV-1 gp120 antibody PG9; TR-FRET gp120-PG9 antibody binding; inhibition, % at 6.7 µM; actives 0.43% (n = 360,000); in the data active means inhibition above about 8.5%
SKN-1 block: blocks SKN-1 activity in C. elegans; AID 624304; C. elegans VP596 Pgst-4::GFP/RFP ratio, acrylamide-induced, 24 h; inhibition, % at 21.8 µM; actives 0.49% (n = 360,000);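 active means interference check ratio from 0.5 to 1.5 plus GFP to RFP signal ratio inhibition reaching or exceeding a fixed threshold, cut at about 30% in these data, passing the limit was not always enough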
NR1D1 mod conf: confirmation of modulators of human Rev-erb alpha DNA binding. shares compounds with Rev-erbA mod. Rev-erb alpha FITC-DNA binding, fluorescence polarization, 90 min. activation, % at 25 µM. actives 61% (n = 3,000). AID 1259319;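 active means activation at or above a set limit, or at least 3 SD above the negative control mean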;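 further: 0% = 35 nM protein with DMSO and 100% = 750 nM protein high control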
RORg counter: RORgamma DNA-binding activity, dose-response counter-screen. shares compounds with Rev-erbA mod. purified RORgamma protein-FITC-DNA binding, fluorescence polarization. IC50, µM. actives 8% (n = 910). AID 1259320;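 active means Compounds whose fitted half-maximal concentration for disrupting protein-DNA binding is below 10 micromolar; the record names Rev-erb in its text, so the target is in doubt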
Active calls of the source: *; i = inactive; nt = no result given.

SMILES | MT1-MMP act inh | NR2E3 ag-1 | Rev-erbA mod | NR2E3 ag-2 | PG9 binder | SKN-1 block | NR1D1 mod conf | others
CC(C)C(=O)NC(c1ccccc1)c1cc([N+](=O)[O-])c2cccnc2c1O (stereo unspecified) | 11.5 | 2.1 | 3.9 | 20.0 | -0.6 | 9.8 | nt
CCCCNc1nc2c(-c3ccccc3)nnn2c2ccccc12 | 2.0 | -0.1 | 50.2* | -4.9 | 0.1 | 6.3 | 22.1*
S=C1NCCN1c1ccc(Cl)cc1 | nt | nt | 2.3 | nt | 0.8 | nt | nt
COc1cc2oc(=O)c3c(c2cc1OCC(=O)c1c(C)n(C)c2ccccc12)CCCC3 | 6.8 | -4.0 | 36.1* | -2.9 | -1.1 | 9.8 | -12.3
Cc1cccc(Cl)c1NC(=O)N(C)c1ccccc1 | nt | nt | 15.9* | nt | 2.6 | nt | 1.1
Cc1ccc(-n2c(SCC(=O)Nc3ccc(Oc4ccccc4)cc3)nnc2-c2cccc(C)c2)cc1 | nt | nt | 1.1 | nt | nt | nt | nt
COC(=O)Cc1nnn2c1CC(OC)c1cc(Br)ccc1-2 (stereo unspecified) | nt | nt | 7.2 | nt | 0.6 | nt | nt
O=C1c2ccccc2NC(c2cc(Cl)cc(Cl)c2O)N1CCc1ccccn1 (stereo unspecified) | nt | nt | -0.9 | nt | -2.8 | nt | nt
O=C1CCC(C(=O)OCC(=O)N2N=C3/C(=C/c4ccccc4)CCCC3C2c2ccccc2)N1 (stereo unspecified) | 0.0 | 1.4 | 0.1 | 8.8 | 0.0 | 14.4 | nt
Cc1cc(C)c(NC(=O)CSc2nc(COc3ccccc3)nc3ccccc23)c(C)c1 | -1.0 | -4.9 | 54.8* | -26.4 | -0.4 | 7.5 | 47.2* | RORg counter=>40
CCCOc1ccc(C2C(C(=O)c3cc4ccccc4o3)=C(O)C(=O)N2c2cc(C)on2)cc1OC (stereo unspecified) | 14.1 | 17.2 | -5.6 | -24.2 | 7.6 | 4.7 | nt
Cc1ccc(-c2nnc(SCC(=O)Nc3ccc(S(=O)(=O)N4CCCCCC4)cc3)o2)cc1 | 7.8 | -1.7 | -0.3 | -9.4 | 1.8 | -5.2 | nt
CCc1nnc(NS(=O)(=O)c2ccc(Nc3ccc([N+](=O)[O-])c4nonc34)cc2)s1 | 1.9 | 2.1 | 21.4* | 8.5 | -3.5 | 51.4* | 33.1* | RORg counter=>40
COC(=O)[C@H](Cc1ccccc1)NP(=O)(OC)[C@@H](C)NC(=O)OCc1ccccc1 (stereo partly specified) | nt | nt | 10.7 | nt | nt | nt | nt
CC(=O)c1sc(NC(=O)COc2ccc(Cl)cc2C)nc1C | 1.7 | 1.9 | 84.1* | -8.4 | 2.9 | -7.6 | 25.3*
CCOc1ccc(NC(=O)Nc2ccc(Br)cn2)cc1 | 1.8 | 3.9 | 2.8 | -34.8 | -2.1 | 19.3 | nt
CCOc1ccc2nc(SCC#N)c(C#N)cc2c1 | -7.1 | 0.9 | 39.1* | -27.2 | -6.4 | 5.9 | 24.5*
NC1=CC(=O)c2cccc3cccc1c23 | nt | -3.6 | nt | nt | nt | nt | nt
CCc1nc(SCC(=O)NC2CCCC2)c2oc3ccccc3c2n1 | 4.7 | 3.1 | 39.3* | -6.5 | -0.5 | 10.3 | 56.0* | RORg counter=>40
NC(=O)c1ncn([C@@H]2O[C@H](C(=O)N[C@H](Cc3c[nH]c4ccccc34)C(=O)N3CCN(C(=O)N4CCOCC4)CC3)[C@@H](O)[C@H]2O)n1 | nt | nt | 5.5 | nt | -0.7 | nt | nt
O=C1NC(=O)c2c(Br)c(Br)c(Br)c(Br)c21 | 1.3 | nt | 395.4* | 18.8 | 2.5 | -0.6 | 441.7* | RORg counter=7.53*
CCCCc1c(-c2ccccc2OC)ncn1Cc1ccc(F)cc1F | nt | nt | -0.3 | nt | 2.4 | nt | nt
Cc1nc(N2CCN(c3ccccn3)CC2)c2c(C)c(C(=O)Nc3c(F)cc(F)cc3Br)sc2n1 | 3.5 | -2.1 | 46.3* | -22.9 | 3.3 | -8.6 | -2.5

Assay outcomes deposited in PubChem by several laboratories.
